High-throughput results from PubChem.
TRAIL sens C8: caspase-8 TRAIL sensitization. actives 1% (n = 360,000). inhibition (viability loss, TRAIL sensitization), % at 10 µM. AID 624354. NB7+C8 cells + TRAIL, ATPlite viability luminescence;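 active = compounds causing at least 50% loss of cell viability in the single-dose screen, relative to plate controls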
STAT1 inh: STAT1 signaling inhibition; NIH 3T3 STAT1-luciferase reporter, IFN-gamma, luminescence; inhibition, % at 5.5 µM; actives 0.35% (n = 200,000); AID 920;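 active = inhibition above a set limit, the mean inhibition across all tested compounds plus 3 SD, cut at about 34% in these data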
PPC-1+TRAIL kill: PPC-1 cancer cell killing with TRAIL present. PPC-1 cells + TRAIL, ATPLite viability luminescence. cell killing (% activity), % at 4 µM or 5 µM. actives 0.41% (n = 220,000);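 active = cell killing above 50% in the first pass at 4 µM, then a duplicate retest at 5 µM averaging 50% or more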
HSP90 refold inh: inhibitors of HSP90 luciferase refolding in rabbit reticulocyte lysate; luciferase refolding luminescence, 3 h; inhibition, % at 5.6 µM; actives 0.91% (n = 290,000); AID 1789;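 active = inhibition above the screen-wide mean plus 3 SD, computed separately per campaign, cut at about 16% in these data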;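 note: inhibitors lower the luminescence because luciferase stays unfolded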
STAT3 act: increases IL-6 driven STAT3 reporter signal | activation (% of control), % at 5.6 µM | actives 0.91% (n = 190,000) | AID 871 | U3A cells, IL-6 STAT3-luciferase reporter, luminescence; 100% = signal with IL-6 EC80 alone;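 active = activation above the screen-wide mean of compound activation plus 3 SD, cut at about 130% in these data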
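Test system: human U3A cells carrying STAT3-luciferase construct; control set: IL-6-only wells as 100% reference; timing: compound pre-incubation 1 h before IL-6, then 6 h stimulation at 37 °C; also added: IL-6 stimulus at 33 ng/mL final; evaluation: % activation versus median of IL-6-stimulated wells; detection: reporter luminescence signal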
STAT3 blocker: STAT3 signaling inhibition. U3A cells, IL-6 STAT3-luciferase reporter, luminescence; host cell line lacks STAT1. inhibition, % at 5.5 µM. actives 0.89% (n = 190,000). AID 862;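 active = inhibition above the mean inhibition across all screened compounds plus 3 SD, cut at about 44% in these data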
A number is an active result; – = inactive; · = no result shown. Only some compounds are listed: those with a hit (about 2.3% of all), similar ones and a draw of the others.

SMILES	TRAIL sens C8	STAT1 inh	PPC-1+TRAIL kill	HSP90 refold inh	STAT3 act	STAT3 blocker
COC(=O)c1cc(OCC(=O)Nc2ccc3c(c2)CCC3)cc(C(=O)OC)c1	94	·	·	·	·	·
Cc1cc(Cl)ccc1OCC(=O)NNC(=O)c1ccc(=O)[nH]c1	–	·	·	·	·	·
Oc1ccccc1N=Cc1sc2ccccc2c1Cl	–	–	–	–	135.0	–
O=C(Nc1nc2cc3c(cc2s1)OCCO3)c1ccc([N+](=O)[O-])o1	69	·	·	–	·	·
NNc1nc2c(-c3ccc(F)cc3)nnn2c2ccccc12	–	–	–	–	–	–
Nc1ccc(-c2nc3ncccc3o2)c(Cl)c1	53	–	–	–	–	–
O=C(NCc1ccc(F)cc1)c1c(O)c2cccc3c2n(c1=O)CCC3	–	–	–	–	–	–
COc1ccc(C(=O)N2c3ccccc3C=CC2C#N)cc1 (stereo not given)	–	–	–	–	–	–
COC(=O)c1cccc(NC(=O)/C=C/c2ccc3c(c2)OCO3)c1	85	–	–	–	–	–
COc1ccc(/C(N)=N/OC(=O)c2cccc([N+](=O)[O-])c2)cc1	–	–	–	–	–	–
COc1ccc2nc(NC(C)=O)sc2c1	–	–	–	–	–	–
CCCn1c2c(c(O)c(C(=O)Nc3ccccn3)c1=O)CCCC2	·	·	–	·	·	·
NS(=O)(=O)c1ccc(NC2=CC(=O)C(=O)c3ccccc32)cc1	63.9	·	·	–	·	·
CC(Sc1nnc(C2CC2)n1C1CC1)C(=O)NCc1cccs1 (stereo not given)	–	·	·	·	·	·
CCOc1cc(CNc2cccc3ccccc23)cc(Br)c1OCC(=O)NC(C)(C)C	–	–	–	–	–	–
CCc1ccc(/C=C2\SC(=S)N(CCCC(=O)NCCCN3CCOCC3)C2=O)cc1	75	·	·	·	·	·
COc1ccc(NC(=O)/C(Cl)=C(/Cl)S(=O)Cc2ccccc2)cn1 (stereo not given)	96	–	–	–	–	–
Cc1cccc(-c2nc(CN3CCN(C(=O)C4CCCO4)CC3)cs2)c1 (stereo not given)	–	·	·	–	·	·
Cc1ccc(S(=O)(=O)N2CCC(C(=O)NCCc3ccc(S(N)(=O)=O)cc3)CC2)cc1	–	–	53	–	–	–
Cc1oc(-c2cccc(Cl)c2)nc1CN(C)C1CCOC1 (stereo not given)	–	–	·	–	–	–
CCN(CC)S(=O)(=O)c1cc(C(=O)Nc2cccnc2)ccc1Cl	–	–	–	–	–	–
Cc1ccccc1Nc1c(-c2ccc(N3CCOCC3)cc2)nc2cnccn12	47.8	·	–	–	·	·
COc1ccc(C2=Nc3cccc4cccc(c34)N2)cc1	–	–	–	–	135	–
CCCS(=O)(=O)NC(=O)C1(C)CCCN(C(=O)c2ccccc2OC)C1 (stereo not given)	–	·	·	·	·	·
COCCSc1nnc(NC(=O)CSc2ccccc2)s1	–	–	–	–	–	–
SMILES	TRAIL sens C8	STAT1 inh	PPC-1+TRAIL kill	HSP90 refold inh	STAT3 act	STAT3 blocker
NC(=O)c1ccccc1NC(=O)c1ccc2ccccc2c1	59	·	·	–	·	·
CCCCCCCCCCCC1N=C(N)NC(CCCO)=C1C(=O)OC (stereo not given)	63.3	·	·	·	·	·
Cc1onc(-c2ccccc2Cl)c1C(=O)O/N=C(\N)c1ccccc1	91.6	·	·	–	·	·
Cc1cccc(S(=O)(=O)NC(=O)C2(C)CCN2C(=O)Cc2ccsc2)c1 (stereo not given)	–	·	·	·	·	·
O=C(Nc1cccc(Cl)c1)Nc1ccccc1C(=O)O	–	·	–	–	·	·
CCCCCC(=O)Nc1nc(C)c(-c2csc(Nc3cc(Cl)ccc3C)n2)s1	–	–	–	–	–	–
CN(c1ccccc1)S(=O)(=O)c1ccc(NC(=O)c2nc(S(C)(=O)=O)ncc2Cl)cc1	93.1	·	·	–	·	·
CCOC(=O)c1cnc(SCc2ccc(C)cc2)nc1N	–	–	–	–	–	–
CCc1ccc(Nc2cc(C)nc3ncnn23)cc1	–	·	·	–	·	·
Cc1c(C(=O)Nc2nc3ccccc3[nH]2)oc2ccccc12	–	–	–	–	145	–
CC1Oc2ccccc2C=C1/C=N/NC(=O)c1ccccc1O (stereo not given)	50.3	–	–	–	–	–
